Drawing on ChEMBL document CHEMBL1275448, “Identification of a novel multidrug efflux pump of Mycobacterium tuberculosis” (2008), this text covers MIC for six compounds.

The structures appear in SMILES notation. Converted amounts (≈) assume the structure as drawn.

This assay concerns Mycolicibacterium smegmatis. The experiment in a line: Antimicrobial activity against wild-type Mycobacterium smegmatis SMR5 by microplate Alamar blue assay. The assay is classed as functional. The gist of the method: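 M. smegmatis SMR5 carried either control plasmid pMS2 or rv0194 expression vector pML655. Cells were grown at 37°C in Middlebrook 7H9 with 0.2% glycerol and 0.05% Tween 80, then tested by microplate Alamar blue assay. MIC was the lowest antibiotic concentration reducing culture viability by ≥90%, read by fluorescence (ex 530/em 590 nm, room temperature).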
On the technique in general: Alamar Blue is a resazurin reagent that responds to reducing activity.
Regarding `O=C(N[C@H](CO)[C@H](O)c1ccc([N+](=O)[O-])cc1)C(Cl)Cl` [CHLORAMPHENICOL], the minimum inhibitory concentration (MIC) (in general, the lowest concentration that inhibits growth of the organism) was 32 µg/mL (≈ 99 µM). With `CN[C@H](CC(C)C)C(=O)N[C@H]1C(=O)N[C@@H](CC(N)=O)C(=O)N[C@H]2C(=O)N[C@H]3C(=O)N[C@H](C(=O)N[C@H](C(=O)O)c4cc(O)cc(O)c4-c4cc3ccc4O)[C@H](O)c3ccc(c(Cl)c3)Oc3cc2cc(c3O[C@@H]2O[C@H](CO)[C@@H](O)[C@H](O)[C@H]2O[C@H]2C[C@](C)(N)[C@H](O)[C@H](C)O2)Oc2ccc(cc2Cl)[C@H]1O` [VANCOMYCIN], it took 1.25 µg/mL (≈ 0.863 µM) to inhibit growth (MIC). With `CO[C@@H]1[C@@H](OC(N)=O)[C@@H](O)[C@H](Oc2ccc3c(O)c(NC(=O)c4ccc(O)c(CC=C(C)C)c4)c(=O)oc3c2C)OC1(C)C` [NOVOBIOCIN], it took 4 µg/mL (≈ 6.53 µM) to inhibit growth (MIC).

`CN(C)[C@@H]1C(O)=C(C(N)=O)C(=O)[C@@]2(O)C(O)=C3C(=O)c4c(O)cccc4[C@@](C)(O)[C@H]3C[C@@H]12` [TETRACYCLINE] yielded an MIC of 0.3 µg/mL (≈ 0.675 µM). As for `CC1(C)S[C@@H]2[C@H](NC(=O)[C@H](N)c3ccccc3)C(=O)N2[C@H]1C(=O)O` [AMPICILLIN], the figure is 125 µg/mL (≈ 358 µM); as for `CC[C@H]1OC(=O)[C@H](C)[C@@H](O[C@H]2C[C@@](C)(OC)[C@@H](O)[C@H](C)O2)[C@H](C)[C@@H](O[C@@H]2O[C@H](C)C[C@H](N(C)C)[C@H]2O)[C@](C)(O)C[C@@H](C)C(=O)[C@H](C)[C@@H](O)[C@]1(C)O` [ERYTHROMYCIN], 2.5 µg/mL (≈ 3.41 µM).
